According to ChEMBL document CHEMBL3120107, “Cytotoxic cardiac glycosides and coumarins from Antiaris toxicaria” (2014):
In brackets after ≈: the same amount, converted by molar mass.

Assays:
[1] = Cytotoxicity against human […] cells assessed as growth inhibition after 72 hrs by SRB assay; format: functional; settings: Homo sapiens, HCT9, 72 h; read-out: ED50 (the source's name)
How it was run: (§1)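 Sulforhodamine B assay run by NCI-validated procedure. Cells grown at 37 °C under humidified 5% CO2 in RPMI-1640 with 25 mM HEPES, […] (w/v) sodium bicarbonate, 10% (v/v) FBS and 100 μg/mL kanamycin. Compounds came from DMSO stocks, with final DMSO ≤ 1% (v/v). Continuous exposure for 72 h. ED50 (μg/mL, 50% cell-number reduction) interpolated from dose-response data. Triplicate tests. Doxorubicin served as positive control.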

PC-3 = test: Cytotoxicity against human PC3 cells assessed as growth inhibition after 72 hrs by SRB assay; format: functional; settings: Homo sapiens, PC-3, 72 h; read-out: ED50 (the source's name); how it was run: as §1
[2] = Cytotoxicity against human U87MG cells assessed as growth inhibition after 72 hrs by SRB assay; format: functional, U-87MG ATCC; settings: Homo sapiens, U-87 MG, 72 h; read-out: ED50 (the source's name); how it was run: as §1
KB = test: Cytotoxicity against human KB cells assessed as growth inhibition after 72 hrs by SRB assay; format: functional; settings: Homo sapiens, KB, 72 h; read-out: ED50 (the source's name); how it was run: as §1
SK-MEL-2 = test: Cytotoxicity against human SK-MEL-2 cells assessed as growth inhibition after 72 hrs by SRB assay; format: functional; settings: Homo sapiens, SK-MEL-2, 72 h; read-out: ED50 (the source's name); how it was run: as §1
1A9 = test: Cytotoxicity against human 1A9 cells assessed as growth inhibition after 72 hrs by SRB assay; format: functional; settings: Homo sapiens, 1A9, 72 h; read-out: ED50 (the source's name); how it was run: as §1
MCF7 = test: Cytotoxicity against human MCF7 cells assessed as growth inhibition after 72 hrs by SRB assay; format: functional; settings: Homo sapiens, MCF7, 72 h; read-out: ED50 (the source's name); how it was run: as §1
[3] = Cytotoxicity against human KBVIN cells assessed as growth inhibition after 72 hrs by SRB assay; format: functional; settings: Homo sapiens, KBVIN, 72 h; read-out: ED50 (the source's name); how it was run: as §1
CAKI-1 = test: Cytotoxicity against human CAKI-1 cells assessed as growth inhibition after 72 hrs by SRB assay; format: functional; settings: Homo sapiens, CAKI-1, 72 h; read-out: ED50 (the source's name); how it was run: as §1
A549 = test: Cytotoxicity against human A549 cells assessed as growth inhibition after 72 hrs by SRB assay; format: functional; settings: Homo sapiens, A549, 72 h; read-out: ED50 (the source's name); how it was run: as §1

SMILES | EC50 [1] | EC50 (PC-3) | EC50 [2] | EC50 (KB) | EC50 (SK-MEL-2) | EC50 (1A9) | EC50 (MCF7) | EC50 [3] | EC50 (CAKI-1) | EC50 (A549)
C[C@@H]1O[C@H](O[C@H]2CC[C@@]3(C(=O)O)[C@H](CC[C@@H]4[C@@H]3CC[C@]3(C)[C@@H](C5=CC(=O)OC5)CC[C@]43O)C2)[C@H](O)[C@H](O)[C@H]1O [ANTIAROSIDE E] | 0.35 µg/mL (≈ 0.636 µM) | 0.16 µg/mL (≈ 0.291 µM) | 0.73 µg/mL (≈ 1.33 µM) | 0.49 µg/mL (≈ 0.89 µM) | 0.12 µg/mL (≈ 0.218 µM) | 0.13 µg/mL (≈ 0.236 µM) | 0.42 µg/mL (≈ 0.763 µM) | 0.57 µg/mL (≈ 1.04 µM) | 0.13 µg/mL (≈ 0.236 µM) | 0.07 µg/mL (≈ 0.127 µM)
C[C@@H]1O[C@@H](O[C@H]2CC[C@]3(C=O)[C@H]4CC[C@]5(C)[C@@H](C6=CC(=O)OC6)CC[C@]5(O)[C@@H]4CC[C@]3(O)C2)[C@H](O)[C@H](O)[C@H]1O [CONVALLATOXIN] | 0.0014 µg/mL (≈ 0.00254 µM) | 0.094 µg/mL (≈ 0.171 µM) | 0.014 µg/mL (≈ 0.0254 µM) | 0.014 µg/mL (≈ 0.0254 µM) | 0.0013 µg/mL (≈ 0.00236 µM) | 0.03 µg/mL (≈ 0.0545 µM) | 0.0065 µg/mL (≈ 0.0118 µM) | 0.013 µg/mL (≈ 0.0236 µM) | 0.0031 µg/mL (≈ 0.00563 µM) | 0.0027 µg/mL (≈ 0.0049 µM)
C[C@H]1O[C@@H](O[C@H]2CC[C@]3(C=O)[C@H]4CC[C@]5(C)[C@@H](C6=CC(=O)OC6)CC[C@]5(O)[C@@H]4CC[C@]3(O)C2)[C@H](O)[C@H](O)[C@H]1O [DESGLUCOCHEIROTOXIN] | 0.044 µg/mL (≈ 0.0799 µM) | 0.018 µg/mL (≈ 0.0327 µM) | 0.054 µg/mL (≈ 0.0981 µM) | 0.044 µg/mL (≈ 0.0799 µM) | 0.015 µg/mL (≈ 0.0272 µM) | 0.012 µg/mL (≈ 0.0218 µM) | 0.015 µg/mL (≈ 0.0272 µM) | 0.018 µg/mL (≈ 0.0327 µM) | 0.014 µg/mL (≈ 0.0254 µM) | 0.0092 µg/mL (≈ 0.0167 µM)
C[C@@H]1O[C@H](O[C@H]2CC[C@]3(CO)[C@H]4CC[C@]5(C)[C@@H](C6=CC(=O)OC6)CC[C@]5(O)[C@@H]4CC[C@]3(O)C2)[C@H](O)[C@H](O)[C@H]1O [CONVALLATOXOL] | 0.02 µg/mL (≈ 0.0362 µM) | 0.013 µg/mL (≈ 0.0235 µM) | 0.036 µg/mL (≈ 0.0651 µM) | 0.025 µg/mL (≈ 0.0452 µM) | 0.014 µg/mL (≈ 0.0253 µM) | 0.0076 µg/mL (≈ 0.0138 µM) | 0.012 µg/mL (≈ 0.0217 µM) | 0.014 µg/mL (≈ 0.0253 µM) | 0.0061 µg/mL (≈ 0.011 µM) | 0.004 µg/mL (≈ 0.00724 µM)
C[C@@H]1O[C@@H](O[C@H]2CC[C@]3(C=O)[C@H]4CC[C@]5(C)[C@@H](C6=CC(=O)OC6)CC[C@]5(O)[C@@H]4CC[C@]3(O)C2)[C@H](O)[C@H](O)[C@H]1O[C@@H]1O[C@H](CO)[C@@H](O)[C@H](O)[C@H]1O [CONVALLOSIDE] | 0.2 µg/mL (≈ 0.281 µM) | 0.095 µg/mL (≈ 0.133 µM) | 0.4 µg/mL (≈ 0.561 µM) | 0.2 µg/mL (≈ 0.281 µM) | 0.42 µg/mL (≈ 0.589 µM) | 0.072 µg/mL (≈ 0.101 µM) | 0.15 µg/mL (≈ 0.21 µM) | 0.18 µg/mL (≈ 0.253 µM) | 0.071 µg/mL (≈ 0.0996 µM) | 0.07 µg/mL (≈ 0.0982 µM)
C[C@@H]1O[C@H](O[C@H]2CC[C@]3(C)[C@H]4CC[C@]5(C)[C@@H](C6=CC(=O)OC6)CC[C@]5(O)[C@@H]4CC[C@]3(O)C2)[C@H](O)[C@H](O)[C@H]1O [PERIPLORHAMNOSIDE] | 0.044 µg/mL (≈ 0.082 µM) | 0.021 µg/mL (≈ 0.0391 µM) | 0.082 µg/mL (≈ 0.153 µM) | 0.054 µg/mL (≈ 0.101 µM) | 0.017 µg/mL (≈ 0.0317 µM) | 0.012 µg/mL (≈ 0.0224 µM) | 0.018 µg/mL (≈ 0.0335 µM) | 0.02 µg/mL (≈ 0.0373 µM) | 0.014 µg/mL (≈ 0.0261 µM) | 0.012 µg/mL (≈ 0.0224 µM)
C[C@@H]1O[C@H](O[C@H]2CC[C@]3(C(=O)O)[C@H]4C[C@@H](O)[C@]5(C)[C@@H](C6=CC(=O)OC6)CC[C@]5(O)[C@@H]4CC[C@]3(O)C2)[C@H](O)[C@H](O)[C@H]1O [ANTIAROSIDE G] | – | – | – | – | – | – | 17.5 µg/mL (≈ 30 µM) | – | – | 5.3 µg/mL (≈ 9.1 µM)
C[C@@H]1O[C@H](O[C@H]2CC[C@@H]3[C@H]4CC[C@]5(C)[C@@H](C6=CC(=O)OC6)CC[C@]5(O)[C@@H]4CC[C@]3(O)C2)[C@H](O)[C@H](O)[C@H]1O [ANTIAROSIDE I] | 2.9 µg/mL (≈ 5.55 µM) | 0.9 µg/mL (≈ 1.72 µM) | 3.6 µg/mL (≈ 6.89 µM) | 2 µg/mL (≈ 3.83 µM) | 0.3 µg/mL (≈ 0.574 µM) | 0.83 µg/mL (≈ 1.59 µM) | 1.3 µg/mL (≈ 2.49 µM) | 2.3 µg/mL (≈ 4.4 µM) | 1.1 µg/mL (≈ 2.1 µM) | 0.36 µg/mL (≈ 0.689 µM)
C[C@]12CC[C@H](O)C[C@@]1(O)CC[C@@H]1[C@@H]2CC[C@]2(C)[C@@H]([C@]3(O)COC(=O)C3)CC[C@]12O [ANTIAROTOXININ A] | – | – | – | – | – | – | 15 µg/mL (≈ 36.7 µM) | – | – | 4.3 µg/mL (≈ 10.5 µM)
CC1(C)Oc2ccc3ccc(=O)oc3c2[C@@H](O[C@@H]2O[C@H](CO)[C@@H](O)[C@H](O)[C@H]2O)[C@@H]1O | – | – | 7.4 µg/mL (≈ 17.4 µM) | 5.8 µg/mL (≈ 13.7 µM) | – | – | 3.1 µg/mL (≈ 7.3 µM) | 4.1 µg/mL (≈ 9.66 µM) | – | 1.2 µg/mL (≈ 2.83 µM)
